Assay results from ChEMBL document CHEMBL1137710, “Synthesis and in vitro antitumor activity of new quinoxaline derivatives” (2009).

Legend:
Type in all cases: functional
UO-31 = assay: Growth inhibition of human UO31 cells after 48 hrs by sulforhodamine B assay; conditions: UO-31, 48 h
Summary of the method: (§1)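 Run in the NCI 60-human-tumour-cell-line panel, tested over a 5-log dose range. Dose–response curves gave three values per cell line, each as a log10 molar concentration: GI50 (50% inhibition of net cell growth), TGI (total inhibition of net growth) and LC50 (50% net cell death). The mean graph midpoint is the arithmetic mean over all lines, with insensitive lines entered at the highest concentration tested.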

NCI/ADR-RES = assay: Growth inhibition of human NCI/ADR-RES cells after 48 hrs by sulforhodamine B assay
Summary of the method: (§2)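 NCI 60-human-tumor-cell-line panel, with compounds tested over a 5-log dose range. Values are taken from dose-response curves as log10 molar concentrations: GI50 is 50% net growth inhibition, TGI is total growth inhibition, and LC50 is 50% net cell death.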

[1] = Growth inhibition of human Hs 578T cells after 48 hrs by sulforhodamine B assay; summary of the method: as §2
U-251 = assay: Growth inhibition of human U251 cells after 48 hrs by sulforhodamine B assay; conditions: U-251, 48 h; summary of the method: as §1
MDA-MB-435 = assay: Growth inhibition of human MDA-MB-435 cells after 48 hrs by sulforhodamine B assay; conditions: MDA-MB-435, 48 h; summary of the method: as §2
786-0 = assay: Growth inhibition of human 786-0 cells after 48 hrs by sulforhodamine B assay; conditions: 786-0, 48 h; summary of the method: as §2
K562 = assay: Growth inhibition of human K562 cells after 48 hrs by sulforhodamine B assay; conditions: K562, 48 h; summary of the method: as §2
LOX IMVI = assay: Growth inhibition of human LOXIMVI cells after 48 hrs by sulforhodamine B assay; summary of the method: as §2
SF-268 [2] = assay: Growth inhibition of human SF268 cells after 48 hrs by sulforhodamine B assay; conditions: SF-268, 48 h; summary of the method: as §2
NCI-H522 = assay: Growth inhibition of human NCI-H522 cells after 48 hrs by sulforhodamine B assay; conditions: NCI-H522, 48 h; summary of the method: as §2
OVCAR-8 = assay: Growth inhibition of human OVCAR8 cells after 48 hrs by sulforhodamine B assay; conditions: OVCAR-8, 48 h; summary of the method: as §2
NCI-H460 = assay: Anticancer activity against human NCI-H460 cells assessed as cell growth at 100 uM after 48 hrs by sulforhodamine B assay; conditions: NCI-H460, 48 h, read-out: Activity
SF-268 [3] = assay: Anticancer activity against human SF268 cells assessed as cell growth at 100 uM after 48 hrs by sulforhodamine B assay; conditions: SF-268, 48 h, read-out: Activity
SK-MEL-28 = assay: Growth inhibition of human SK-MEL-28 cells after 48 hrs by sulforhodamine B assay; conditions: SK-MEL-28, 48 h; summary of the method: as §2
CAKI-1 = assay: Growth inhibition of human Caki1 cells after 48 hrs by sulforhodamine B assay; conditions: CAKI-1, 48 h; summary of the method: as §2
HL-60(TB) = assay: Growth inhibition of human HL-60(TB) cells after 48 hrs by sulforhodamine B assay; conditions: HL-60, 48 h
Summary of the method: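 Tested only on compounds active in a three-line prescreen, in the NCI 60-human-tumour-cell-line panel over a 5-log dose range. Values come from dose–response curves as log10 molar GI50, the concentration inhibiting 50% net cell growth. Log10 TGI (total growth inhibition) and log10 LC50 (50% net cell death) were derived too. Mean graph midpoints include insensitive lines at the highest concentration tested.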

MCF7 [4] = assay: Anticancer activity against human MCF7 cells assessed as cell growth at 100 uM after 48 hrs by sulforhodamine B assay; conditions: MCF7, 48 h, read-out: Activity
UACC-62 = assay: Growth inhibition of human UACC62 cells after 48 hrs by sulforhodamine B assay; conditions: UACC-62, 48 h; summary of the method: as §1
SW-620 = assay: Growth inhibition of human SW620 cells after 48 hrs by sulforhodamine B assay; conditions: SW-620, 48 h; summary of the method: as §1
OVCAR-3 = assay: Growth inhibition of human OVCAR-3 cells after 48 hrs by sulforhodamine B assay; conditions: OVCAR-3, 48 h; summary of the method: as §2
SNB-19 = assay: Growth inhibition of human SNB19 cells after 48 hrs by sulforhodamine B assay; conditions: SNB-19, 48 h; summary of the method: as §1
[5] = Growth inhibition of human […] cells after 48 hrs by sulforhodamine B assay; summary of the method: as §2
IGROV-1 = assay: Growth inhibition of human IGROV1 cells after 48 hrs by sulforhodamine B assay; conditions: IGROV-1, 48 h; summary of the method: as §2
M14 = assay: Growth inhibition of human M14 cells after 48 hrs by sulforhodamine B assay; conditions: M14, 48 h; summary of the method: as §2
HOP-62 = assay: Growth inhibition of human HOP62 cells after 48 hrs by sulforhodamine B assay; conditions: HOP-62, 48 h; summary of the method: as §2
OVCAR-4 = assay: Growth inhibition of human OVCAR4 cells after 48 hrs by sulforhodamine B assay; conditions: OVCAR-4, 48 h; summary of the method: as §2
NCI-H322M = assay: Growth inhibition of human NCI-H322M cells after 48 hrs by sulforhodamine B assay; summary of the method: as §2
PC-3 = assay: Growth inhibition of human PC3 cells after 48 hrs by sulforhodamine B assay; conditions: PC-3, 48 h; summary of the method: as §2
MCF7 [6] = assay: Growth inhibition of human MCF7 cells after 48 hrs by sulforhodamine B assay; conditions: MCF7, 48 h; summary of the method: as §2
[7] = read-out: pLC50 (the source's name) (converted)

COc1ccc(CNc2nc3cc(N)cc(N)c3nc2-c2ccccc2)cc1
GI50 (UO-31): 11.5 µM
CC50 (UO-31; [7]): 72.4 µM
TGI (UO-31; read-out: pTGI (converted)): 28.8 µM
GI50 (NCI/ADR-RES): 22.9 µM
CC50 (NCI/ADR-RES; [7]): > 100 µM
TGI (NCI/ADR-RES; read-out: pTGI (converted)): 83.2 µM
GI50 [1]: 26.9 µM
CC50 [1, 7]: > 100 µM
TGI ([1]; read-out: pTGI (converted)): > 100 µM
GI50 (U-251): 13.5 µM
LC50 (50% net cell kill) (U-251): 51.3 µM
TGI (U-251; read-out: pTGI (converted)): 26.3 µM
GI50 (MDA-MB-435): 10 µM
CC50 (MDA-MB-435; [7]): 46.8 µM
TGI (MDA-MB-435; read-out: pTGI (converted)): 21.9 µM
GI50 (786-0): 15.1 µM
CC50 (786-0; [7]): > 100 µM
TGI (786-0; read-out: pTGI (converted)): 41.7 µM
GI50 (K562): 25.1 µM
LC50 (K562): > 100 µM
TGI (K562; read-out: pTGI (converted)): 97.7 µM
GI50 (LOX IMVI): 13.5 µM
LC50 (LOX IMVI): 55 µM
TGI (LOX IMVI; read-out: pTGI (converted)): 27.5 µM
GI50 (SF-268 [2]): 9.77 µM
LC50 (SF-268 [2]): 49 µM
TGI (SF-268 [2]; read-out: pTGI (converted)): 21.9 µM
GI50 (NCI-H522): 10 µM
LC50 (NCI-H522): 47.9 µM
TGI (NCI-H522; read-out: pTGI (converted)): 21.9 µM
GI50 (OVCAR-8): 14.8 µM
CC50 (OVCAR-8; [7]): > 100 µM
TGI (OVCAR-8; read-out: pTGI (converted)): 39.8 µM
growth at 100 µM (NCI-H460): 0%
growth at 100 µM (SF-268 [3]): 0%
GI50 (SK-MEL-28): 17.4 µM
CC50 (SK-MEL-28; [7]): 60.3 µM
TGI (SK-MEL-28; read-out: pTGI (converted)): 32.4 µM
GI50 (CAKI-1): 16.2 µM
CC50 (CAKI-1; [7]): 79.4 µM
TGI (CAKI-1; read-out: pTGI (converted)): 36.3 µM
GI50 (HL-60(TB)): 13.5 µM
LC50 (HL-60(TB)): > 100 µM
TGI (HL-60(TB); read-out: pTGI (converted)): 51.3 µM
growth at 100 µM (MCF7 [4]): 0%
GI50 (UACC-62): 14.8 µM
CC50 (UACC-62; [7]): 58.9 µM
TGI (UACC-62; read-out: pTGI (converted)): 29.5 µM
GI50 (SW-620): 12.9 µM
CC50 (SW-620; [7]): 70.8 µM
TGI (SW-620; read-out: pTGI (converted)): 30.2 µM
GI50 (OVCAR-3): 2.24 µM
CC50 (OVCAR-3; [7]): 38.9 µM
TGI (OVCAR-3; read-out: pTGI (converted)): 7.76 µM
GI50 (SNB-19): 41.7 µM
LC50 (SNB-19): > 100 µM
TGI (SNB-19; read-out: pTGI (converted)): > 100 µM
GI50 [5]: 4.17 µM
LC50 [5]: > 100 µM
TGI ([5]; read-out: pTGI (converted)): 15.8 µM
GI50 (IGROV-1): 12.9 µM
CC50 (IGROV-1; [7]): 56.2 µM
TGI (IGROV-1; read-out: pTGI (converted)): 26.9 µM
GI50 (M14): 18.2 µM
CC50 (M14; [7]): 57.5 µM
TGI (M14; read-out: pTGI (converted)): 32.4 µM
GI50 (HOP-62): 17.4 µM
LC50 (HOP-62): 69.2 µM
TGI (HOP-62; read-out: pTGI (converted)): 34.7 µM
GI50 (OVCAR-4): 8.13 µM
CC50 (OVCAR-4; [7]): 47.9 µM
TGI (OVCAR-4; read-out: pTGI (converted)): 21.4 µM
GI50 (NCI-H322M): 22.9 µM
LC50 (NCI-H322M): > 100 µM
TGI (NCI-H322M; read-out: pTGI (converted)): 52.5 µM
GI50 (PC-3): 10.2 µM
CC50 (PC-3; [7]): 72.4 µM
TGI (PC-3; read-out: pTGI (converted)): 27.5 µM
GI50 (MCF7 [6]): 13.2 µM
CC50 (MCF7 [6]; [7]): 53.7 µM
TGI (MCF7 [6]; read-out: pTGI (converted)): 26.3 µM
